Screening results from PubChem.
T cruzi growth – blocks T. cruzi growth in NIH3T3 culture. T. cruzi beta-gal in NIH3T3, GalScreen luminescence, 90 h. inhibition, % at 8.34 µM. 77,000 compounds, 5.9% hits;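 active means mean inhibition above about 93%, with at least 55% of replicates each passing it, limit read from the data, passing the limit was not always enough; inconclusive means only one of those two conditions holds; inactive means neither condition holds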
KDM4C inh – inhibitors of human demethylase GASC-1 KDM4C; GST-KDM4C 2-372, H3K9me3 peptide, LANCE TR-FRET; Q9H3R0; inhibition, % at 12.5 µM; 96,000 compounds, 0.15% hits;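 active means mean replicate inhibition above about 25%, with at least 55% of replicates also reaching it, limit read from the data, passing the limit was not always enough; inconclusive means only one of those two conditions met; inactive means neither condition met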
Target sequence (Q9H3R0 2-372 limits assumed): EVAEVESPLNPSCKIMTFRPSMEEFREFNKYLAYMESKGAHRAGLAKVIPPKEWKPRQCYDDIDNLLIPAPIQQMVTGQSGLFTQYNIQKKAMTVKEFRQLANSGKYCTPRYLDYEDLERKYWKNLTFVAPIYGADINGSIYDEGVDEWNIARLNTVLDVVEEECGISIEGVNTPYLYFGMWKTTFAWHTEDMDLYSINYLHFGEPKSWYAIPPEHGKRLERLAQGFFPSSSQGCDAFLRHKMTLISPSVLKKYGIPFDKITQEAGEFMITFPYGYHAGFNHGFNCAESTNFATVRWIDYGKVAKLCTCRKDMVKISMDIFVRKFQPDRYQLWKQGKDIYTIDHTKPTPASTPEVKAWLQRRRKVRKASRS
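System: N-terminal GST-fused human GASC-1 (KDM4C) fragment, residues 2-372; amount: enzyme final amount 10 nM; incubation: reaction 30 min RT, detection step 1 h RT; medium: HEPES buffer, pH 7.5, plus ascorbate; technique: LANCE TR-FRET, Eu antibody, ULight-streptavidin, EDTA, ex 340 nm, em 618/671 nm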
Pf Dd2 growth – P. falciparum Dd2 growth inhibition | SYBR Green, 72 h; hits give low values | 94,000 compounds, 2.3% hits | activity change, % at 10 µM | AID 1159554; in the data active means activity change below about -80%; inconclusive means no clear call, values can overlap the other calls
IDH1 R132H inh – inhibitors of human IDH1 R132H. IDH1 R132H reductase, diaphorase/resazurin fluorescence, 60 min. inhibition, % at 10 µM. 70,000 compounds, 0.18% hits. AID 624101; in the data active means inhibition above about 34%; inconclusive means no clear call, values can overlap the other calls; inactive means below about 11%
Of the large screens only hits and unclear results are named; the others gave an inactive call. Sampled rows, rich in hits. Any-hit rate of the full collection: about 5.8%.

Cc1nc(N2[C@H](CO)[C@H](c3ccccc3)[C@H]2CNCC2CCCC2)sc1C	Pf Dd2 growth -90 (no result: T cruzi growth, IDH1 R132H inh)
CO[C@H]1CN(C)C(=O)c2cc(NC(=O)c3cnccn3)ccc2OC[C@@H](C)N(C(C)=O)C[C@@H]1C	none (no result: T cruzi growth)
C[C@@H]1CN([C@H](C)CO)C(=O)c2cc(NC(=O)CCC(F)(F)F)ccc2O[C@H]1CN(C)C(=O)NC1CCCCC1	Pf Dd2 growth -86.9
C[C@H](CO)N1C[C@H](C)[C@@H](CN(C)CC2CCCCC2)OCCCC[C@H](C)Oc2ccc(NC(=O)Nc3ccccc3)cc2C1=O	none
C[C@H]1CN([C@@H](C)CO)C(=O)c2cccc(NC(=O)c3ccc(-c4nccs4)cc3)c2O[C@H]1CN(C)C(=O)Nc1ccc(C(F)(F)F)cc1	none (no result: IDH1 R132H inh)
C[C@@H]1CN([C@H](C)CO)C(=O)Cc2cc(NC(=O)NC3CCCCC3)ccc2O[C@H]1CN(C)Cc1ccc(-c2ccccc2)cc1	none
C[C@H]1CCCCO[C@@H](CN(C)Cc2ccccc2)[C@@H](C)CN([C@@H](C)CO)C(=O)c2cc(NC(=O)Nc3ccc(F)cc3)ccc2O1	Pf Dd2 growth -86
COc1ccc(C#Cc2ccc3c(c2)O[C@@H](CN(C)C(=O)Nc2cccc(OC)c2)[C@H](C)CN([C@@H](C)CO)S3(=O)=O)cc1	Pf Dd2 growth -88 (no result: KDM4C inh, IDH1 R132H inh)
C[C@@H]1CCCCO[C@@H](CN(C)C(=O)Nc2cccc3ccccc23)[C@H](C)CN([C@@H](C)CO)C(=O)c2cc(NC(=O)Nc3ccccc3)ccc2O1	none
COc1ccc(S(=O)(=O)N(C)C[C@@H]2OCCCC[C@@H](C)Oc3ccc(NC(=O)Nc4ccccc4)cc3C(=O)N([C@@H](C)CO)C[C@@H]2C)cc1	Pf Dd2 growth -82.7
Cc1ccc(S(=O)(=O)N(C)C[C@H]2OCCCC[C@H](C)Oc3ccc(NC(=O)C4CCCCC4)cc3C(=O)N([C@@H](C)CO)C[C@@H]2C)cc1	Pf Dd2 growth -82.2
Cc1c(Cl)cccc1NC(=O)CN(C)S(=O)(=O)c1ccc2ccccc2c1	none (no result: T cruzi growth, KDM4C inh, Pf Dd2 growth)
CCCN(C)C[C@H]1OCCCC[C@@H](C)Oc2ccc(NC(=O)Cc3ccccc3)cc2C(=O)N([C@@H](C)CO)C[C@H]1C	Pf Dd2 growth -86
CN(C)CC(=O)N1[C@@H](C#N)[C@@H](c2ccc(C#CC3CC3)cc2)[C@@H]1CO	none (no result: IDH1 R132H inh)
C[C@@H]1CCCCO[C@H](CN(C)C)[C@@H](C)CN([C@H](C)CO)C(=O)c2cc(NC(=O)Nc3cccc4ccccc34)ccc2O1	none (no result: IDH1 R132H inh)
C[C@@H]1CCCCO[C@@H](CN(C)C(=O)Nc2ccc3c(c2)OCO3)[C@@H](C)CN([C@@H](C)CO)C(=O)c2cc(NC(=O)Nc3ccc(C(F)(F)F)cc3)ccc2O1	Pf Dd2 growth -92.3 (no result: T cruzi growth)
CC(C)NC(=O)Nc1ccc2c(c1)CC(=O)N([C@@H](C)CO)C[C@@H](C)[C@H](CN(C)Cc1ccc(Cl)c(Cl)c1)O2	Pf Dd2 growth -82.0 (no result: T cruzi growth)
C[C@H]1CN([C@@H](C)CO)C(=O)c2c(c3ccccc3n2C)-c2ccccc2CO[C@H]1CN(C)C(=O)Nc1cccc(Cl)c1Cl	Pf Dd2 growth -91 (no result: T cruzi growth, IDH1 R132H inh)
O=C(c1cnccn1)N1CC(=O)N2[C@@H](CO)[C@H](c3ccc(C#CCc4ccccc4)cc3)[C@@H]2C1	Pf Dd2 growth -88.1 (no result: T cruzi growth, IDH1 R132H inh)
N[C@H]1CC[C@H](CCn2cc(C3CC3)nn2)O[C@@H]1CO	KDM4C inh 31.4 (no result: T cruzi growth, IDH1 R132H inh)
COCC(=O)Nc1ccc2c(c1)C(=O)N(C)[C@@H]1CC[C@@H](CC(=O)N3CCc4ccccc4C3)O[C@H]1CO2	none (no result: IDH1 R132H inh)
C[C@H](CO)N1C[C@H](C)[C@@H](CN(C)C(=O)Cc2ccccc2)OCc2ccccc2-c2c(n(C)c3ccccc23)C1=O	Pf Dd2 growth -81.1 (no result: IDH1 R132H inh)
CN1[C@@H]2c3ccc(-c4ccncc4)c(=O)n3C[C@@H]2[C@@H](CO)[C@@H]1C(=O)NC1Cc2ccccc2C1	none (no result: IDH1 R132H inh)
COc1ccc2c3c([nH]c2c1)[C@H](CO)N(C(=O)CN(C)C)CC31CCN(Cc2ccccc2)CC1	Pf Dd2 growth -82 (no result: T cruzi growth, IDH1 R132H inh)
CCCNC(=O)N1[C@H](C#N)[C@H](c2ccc(C#Cc3cccc(F)c3)cc2)[C@H]1CO	Pf Dd2 growth -85 (no result: IDH1 R132H inh)
